# Screening results (PubChem)
# Shown are actives, neighbours in structure and some others; about 2.9% of the full set was active somewhere.
# CHO-K1 Ca ag = M1 agonist counterscreen hit in parental CHO-K1 cells; Fluo-8 calcium fluorescence; scaled to maximal ATP response, vehicle zero; activation, % at 3 µM; actives 0.48% (n = 360,000); AID 602248; in the data active = activation above about 15%;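 note: untransfected CHO-K1 host cells lacking M1 receptor as counterscreen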
# CHO parental Ca = counter-screen: ATP calcium response change in parental CHO cells; parental CHO-K1, ATP-induced calcium, Fluo-8 fluorescence; inhibition, % at 5.6 µM; actives 0.63% (n = 330,000); AID 463079;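 active = inhibition above that plate's mean sample inhibition plus 3 SD, cut at about 26% in these data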;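 note: 0% = ATP-challenged DMSO wells and 100% = DMSO wells without ATP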
#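 test system = CHO parental line | reagent = ATP stimulus | measured by = intracellular calcium via Fluo-8 no-wash fluorescent dye | control set = ATP and no-ATP DMSO wells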
# OX1R antag-1 = blocks the human orexin 1 receptor; OX1R-expressing cells, FRET antagonist read-out; actives 1.8% (n = 330,000); O43613; inhibition, % at 6.6 µM; in the data active = inhibition mostly above about 38%, no sharp cut-off; inactive = mostly below about 40%;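 note: 0% = agonist challenge alone and 100% = reference antagonist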
# Target sequence (O43613 whole entry, looked up): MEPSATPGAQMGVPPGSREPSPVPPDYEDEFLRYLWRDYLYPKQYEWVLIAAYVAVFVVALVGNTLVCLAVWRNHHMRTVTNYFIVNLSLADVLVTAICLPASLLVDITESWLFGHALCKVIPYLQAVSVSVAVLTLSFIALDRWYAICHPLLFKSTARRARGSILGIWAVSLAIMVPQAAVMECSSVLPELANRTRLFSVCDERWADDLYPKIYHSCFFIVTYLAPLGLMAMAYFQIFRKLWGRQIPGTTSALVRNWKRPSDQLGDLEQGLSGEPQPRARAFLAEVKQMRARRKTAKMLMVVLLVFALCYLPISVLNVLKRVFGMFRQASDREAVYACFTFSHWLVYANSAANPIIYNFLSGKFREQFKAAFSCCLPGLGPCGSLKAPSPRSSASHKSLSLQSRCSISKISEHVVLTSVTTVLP
# CHO-K1 Ca PAM = counter-screen for M1 PAMs: effect in parental CHO-K1 cells. ATP EC20, Fluo-8 calcium fluorescence; 0% at ATP EC20, 100% at ATP max. actives 0.02% (n = 360,000). activation, % at 3 µM. AID 602247;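 active = activation above the run cutoff, the mean activation of all test compounds plus 3 SD, cut at about 40% in these data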;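 note: peak over basal fluorescence ratio in a 140 s read after ATP addition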
# CHO-K1 Ca antag = nonselective inhibitor or artifact in parental CHO-K1 cells; ATP-induced calcium, Fluo-8 fluorescence; inhibition, % at 3 µM; actives 0.6% (n = 360,000); AID 602250;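 active = inhibition above a per-plate cutoff, the plate's mean sample inhibition plus 3 SD, cut at about 24% in these data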;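 note: 0% = DMSO plus EC80 ATP and 100% = DMSO alone without ATP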
# OX1R antag-2 = blocks the human orexin 1 receptor; CHO/OX1R cells, Fluo-8 calcium fluorescence, orexin A; actives 0.43% (n = 330,000); inhibition, % at 5 µM; AID 434989; O43613;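 active = inhibition above its plate's threshold, mean inhibition of all tested compounds on the plate plus 3 SD, cut at about 37% in these data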;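 note: 0% = orexin A challenge wells and 100% = SB-334867-A antagonist wells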
# OX1R HTRF conf = OX1R (human) antagonism, HTRF confirmed | shares compounds with OX1R antag-1 | OX1R-expressing cells, HTRF antagonist assay | inhibition, % at 6.6 µM | actives 49% (n = 1,800) | AID 492964; in the data active = inhibition above about 55%;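 note: CHO cells expressing OX1R stimulated with orexin A at about EC80; 0% = agonist challenge alone and 100% = reference antagonist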
# CHO-K1 HTRF = counter-screen: parental CHO-K1 HTRF response; shares compounds with OX1R antag-1; parental CHO-K1 cells, HTRF counterscreen; inhibition, % at 6.6 µM; actives 48% (n = 1,800); AID 493232; in the data active = inhibition above about 17%;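 note: 0% = agonist challenge with vehicle and 100% = vehicle alone without agonist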
# * marks the source's active call; other numbers are inactive results; . = no result given.
SMILES,CHO-K1 Ca ag,CHO parental Ca,OX1R antag-1,CHO-K1 Ca PAM,CHO-K1 Ca antag,OX1R antag-2,OX1R HTRF conf,CHO-K1 HTRF
O=C(CSc1nnc2scc(-c3ccccc3)n12)Nc1nsc(-c2ccc(Cl)cc2)n1,0.3,-13.1,19.0,16.3,-5.6,-27.6,.,.
OCCCCCN=c1cc(-c2ccccc2)oc2ccc(Cl)cc12,0.2,-23.0,81.6*,-2.7,-6.7,-26.8,53.8,53.6*
O=C(CNC(=O)c1ccccc1)N/N=C/c1ccc([N+](=O)[O-])o1,1.7,-11.6,98.2*,18.6,-2.1,-5.3,50.1,74.8*
O=C(Nc1cccc(-c2nnc(-c3ccccc3)o2)c1)c1ccc(Br)o1,7.4,-11.1,87.0*,11.7,3.8,31.3,51.6,10.3
O=C(c1cccc(C(F)(F)F)c1)C1CCCN(C(=O)/C=C/c2cnc[nH]2)C1 (stereo not drawn),2.1,.,.,14.8,-11.6,.,.,.
CN(CC(=O)NC1CCCCC1)S(=O)(=O)c1cccc2nsnc12,0.6,-26.8,94.9*,1.6,-0.3,-30.4,55.7*,36.6*
O=C(O)/C(=C\c1cccc(O)c1)c1ccc(S(=O)(=O)N2CCCC2)s1,0.0,-14.1,4.5,12.2,-13.3,-22.8,.,.
O=C(c1ccc([N+](=O)[O-])cc1[N+](=O)[O-])N1CCCC1,0.9,0.6,111.9*,15.3,-12.5,-14.9,41.0,45.9*
CN(C)c1cccc(C(=O)OCC(=O)Nc2ccccc2-c2ccccc2)c1,1.5,-8.5,33.3,5.9,5.0,-4.4,.,.
CN(Cc1c(F)cccc1Cl)C(=O)C1=CC=CN2CCS(=O)(=O)N=C12,0.0,-9.6,1.5,-0.7,-5.4,3.8,.,.
CC(=O)/C(N=Nc1cccc(C(F)(F)F)c1)=C(\C)O,2.1,-1.2,7.6,14.0,3.7,-16.0,.,.
CC1(C)CC(=O)C(N=Nc2cccc(S(=O)(=O)N3CCOCC3)c2)=C(O)C1,0.7,2.0,1.4,9.9,-5.0,-4.7,.,.
O=C(CS(=O)c1ccc(C(F)(F)F)cc1[N+](=O)[O-])Oc1ccccc1 (stereo not drawn),0.8,-13.9,86.3*,17.6,-10.9,-7.0,46.6,12.7
O=C(N/N=C/c1c(Cl)[nH]c2ccccc12)c1ccc2c(c1)OCCO2,2.2,1.9,78.6*,7.3,-6.2,2.9,86.5*,-3.1
Cn1c(SCC(=O)NC2CC2)nnc1-c1ccc(Cl)cc1,-0.5,-12.0,9.7,9.6,8.0,-13.2,.,.
CC(c1ccco1)N(C(=O)c1ccccc1NS(=O)(=O)c1ccc(Cl)c([N+](=O)[O-])c1)c1ccccn1 (stereo not drawn),9.4,18.2,97.7*,10.6,-1.9,23.6,52.4,9.9
O=C(CSc1nnc(-c2cccs2)o1)N1CCc2ccccc21,1.6,-13.7,9.8,14.9,-14.4,-24.7,.,.
COCCN1Cc2cccc(C(=O)Nc3cccc(-c4nc5ccccc5[nH]4)c3)c2C1=O,4.0,-14.0,86.1*,13.5,0.7,-3.4,59.6*,3.2
CCC(C)NC(=O)C(Cc1ccccc1)NS(=O)(=O)c1cccc2nsnc12 (stereo not drawn),0.5,-17.7,152.6*,23.0,-6.4,1.6,55.4*,-4.2
O=C(Nc1cccc(/C=C/c2ccccn2)c1)c1cc(Cl)ccn1,1.0,-8.8,80.1*,-1.2,-14.2,-12.7,84.9*,12.0
CC(C)(C)c1cc[n+](-c2nc([O-])sc2C=O)cc1,0.4,-7.7,79.4*,21.0,1.3,18.8,72.5*,74.4*
Cc1cc(O)ccc1NC(=O)CCN1C(=O)c2ccc([N+](=O)[O-])cc2C1=O,0.6,6.2,150.7*,12.0,-4.7,5.8,68.8*,74.2*
CCCNC(=O)C(Cc1ccccc1)NS(=O)(=O)c1cccc2nsnc12 (stereo not drawn),-0.2,-23.2,125.7*,7.3,-3.9,-8.7,38.0,26.6*
COc1ccc(C(C)(NC(C)=O)c2nc(-c3ccccc3OC)cs2)cc1 (stereo not drawn),-0.5,.,.,8.7,-13.0,.,.,.
O=c1ccnc(Sc2ncccc2[N+](=O)[O-])[nH]1,0.1,-1.1,92.1*,18.9,-9.5,-29.5,48.5,47.2*
SMILES,CHO-K1 Ca ag,CHO parental Ca,OX1R antag-1,CHO-K1 Ca PAM,CHO-K1 Ca antag,OX1R antag-2,OX1R HTRF conf,CHO-K1 HTRF
COC(=O)Nc1cccn(Cc2c(Cl)cccc2Cl)c1=O,0.2,-0.6,14.1,-5.0,17.1,-10.9,.,.
Cc1ccc(N2CN=c3s/c(=C\c4cccnc4)c(=O)n3C2)cc1,0.1,1.7,98.6*,26.1,-6.3,-22.7,35.9,48.9*
CC(=O)c1cccc(OCc2cc(C(=O)N(C)Cc3nccs3)no2)c1,1.6,.,.,12.1,-9.3,.,.,.
Cc1cc(C)c(O)c(-c2cc(C(=O)NCCc3ccc(S(N)(=O)=O)cc3)[nH]n2)c1,0.0,-2.6,98.0*,-8.8,-5.8,-18.3,18.9,-1.2
Cc1cccc(OCC(=O)Nc2ccc(S(=O)(=O)Nc3cc(C)nc(C)n3)cc2)c1,0.0,-5.1,11.0,12.4,-11.8,-22.5,.,.
CC(=O)Nc1ccc(C(=O)COC(=O)C2CCCCC2)c(F)c1,4.4,0.3,2.1,1.8,-9.0,-15.7,.,.
C=CCNC(=S)N/N=C(\C)c1cccnc1,2.2,-2.4,104.3*,-9.4,-12.4,-20.2,13.4,2.0
C=C(C)CN(CC)Cc1c(C(=O)N(C)CCCC)nc2ccccn12,0.2,-13.0,3.6,11.0,-1.9,-21.2,.,.
O=C(Nc1ccc(Cl)cc1)c1ccc(CN2CCc3ccccc3C2)cc1,2.2,-9.0,2.9,6.3,-1.5,-29.1,.,.
C[C@@H](C(=O)N1CCN(Cc2ccc3c(c2)OCO3)CC1)n1nnc2ccccc2c1=O,0.9,-15.9,21.5,5.5,-0.5,-20.5,.,.
COc1ccc(-c2cc(C(=O)Nc3ccccc3SC)no2)cc1,1.0,-8.2,18.3,8.5,-19.9,-12.1,.,.
COc1ccc(-n2ncc3c2CC(C)(C)CC3NC(=O)c2c(C)cc(=O)oc2C)cc1 (stereo not drawn),-0.9,-8.0,14.4,0.4,-5.8,-16.4,.,.
CC1Cc2ccccc2N1C(=O)CCS(=O)(=O)c1cccc2nonc12 (stereo not drawn),0.1,-20.2,84.6*,1.7,-10.2,-11.7,53.5,23.1*
COc1ccc(NC(=O)c2cc3ccc(O)cc3o/c2=N\O)cc1,0.7,-1.8,85.4*,-16.0,13.4,8.8,75.7*,9.3
CCOC(=O)N1CCC(NC(=O)c2cc(C(=O)Nc3ccc(OCC)cc3)ccc2CO)CC1,0.2,1.2,17.4,10.4,-8.5,-6.6,.,.
O=C(/C=C/c1ccc([N+](=O)[O-])cc1)NCc1cccnc1,0.6,2.6,104.3*,7.4,-9.2,-3.4,35.5,36.3*
